Compound activity deposited in PubChem by several laboratories.
An excerpt weighted towards active compounds, which were near 0.99% of everything screened.
Tn6 DDE FP: inhibitors of Tn6 peptide binding to fibrin DD(E), primary screen, biochemical, fluorescence polarization, human fibrin, Tn6 probe; Fibrinogen beta chain (Homo sapiens), P02675; Fibrin DD(E) TRITC-Tn6 fluorescence polarization displacement; inhibition, % at 8.3 µM; 370,000 compounds, 0.21% hits; AID 720509, 2013;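 active = inhibition above a per-campaign cutoff: mean of compounds within control limits plus 3 SD, cut at about 15% in these data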
GRK2 inh: compounds blocking aptamer binding on GRK2 – biochemical, human GRK2, bead flow cytometry, HTS, primary screen; AID 488847, 2010; 330,000 compounds, 0.59% hits; inhibition of aptamer binding, % at 10 µM; FAM-aptamer displacement from GRK2; Beta-adrenergic receptor kinase 1 (Homo sapiens), P25098;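 active = inhibition of aptamer binding above 40%, roughly 3 SD of noise, on plates passing a quality check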;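 also: median bead fluorescence of bound FAM aptamer so fluorescent compounds give negative values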
ABCB1 block: ABCB1 efflux pump inhibitors, primary screen, cell-based, multiplex, flow cytometry, ABCG2 counter-screen; 190,000 compounds, 0.067% hits; CCRF-Adr cells, JC-1 efflux; inhibition, % at 6.6 µM; AID 1326, 2008; in the data active = inhibition above about 40%;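 also: higher value means more JC-1 retained so stronger ABCB1 efflux block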
Target sequence (P08183 whole entry, looked up): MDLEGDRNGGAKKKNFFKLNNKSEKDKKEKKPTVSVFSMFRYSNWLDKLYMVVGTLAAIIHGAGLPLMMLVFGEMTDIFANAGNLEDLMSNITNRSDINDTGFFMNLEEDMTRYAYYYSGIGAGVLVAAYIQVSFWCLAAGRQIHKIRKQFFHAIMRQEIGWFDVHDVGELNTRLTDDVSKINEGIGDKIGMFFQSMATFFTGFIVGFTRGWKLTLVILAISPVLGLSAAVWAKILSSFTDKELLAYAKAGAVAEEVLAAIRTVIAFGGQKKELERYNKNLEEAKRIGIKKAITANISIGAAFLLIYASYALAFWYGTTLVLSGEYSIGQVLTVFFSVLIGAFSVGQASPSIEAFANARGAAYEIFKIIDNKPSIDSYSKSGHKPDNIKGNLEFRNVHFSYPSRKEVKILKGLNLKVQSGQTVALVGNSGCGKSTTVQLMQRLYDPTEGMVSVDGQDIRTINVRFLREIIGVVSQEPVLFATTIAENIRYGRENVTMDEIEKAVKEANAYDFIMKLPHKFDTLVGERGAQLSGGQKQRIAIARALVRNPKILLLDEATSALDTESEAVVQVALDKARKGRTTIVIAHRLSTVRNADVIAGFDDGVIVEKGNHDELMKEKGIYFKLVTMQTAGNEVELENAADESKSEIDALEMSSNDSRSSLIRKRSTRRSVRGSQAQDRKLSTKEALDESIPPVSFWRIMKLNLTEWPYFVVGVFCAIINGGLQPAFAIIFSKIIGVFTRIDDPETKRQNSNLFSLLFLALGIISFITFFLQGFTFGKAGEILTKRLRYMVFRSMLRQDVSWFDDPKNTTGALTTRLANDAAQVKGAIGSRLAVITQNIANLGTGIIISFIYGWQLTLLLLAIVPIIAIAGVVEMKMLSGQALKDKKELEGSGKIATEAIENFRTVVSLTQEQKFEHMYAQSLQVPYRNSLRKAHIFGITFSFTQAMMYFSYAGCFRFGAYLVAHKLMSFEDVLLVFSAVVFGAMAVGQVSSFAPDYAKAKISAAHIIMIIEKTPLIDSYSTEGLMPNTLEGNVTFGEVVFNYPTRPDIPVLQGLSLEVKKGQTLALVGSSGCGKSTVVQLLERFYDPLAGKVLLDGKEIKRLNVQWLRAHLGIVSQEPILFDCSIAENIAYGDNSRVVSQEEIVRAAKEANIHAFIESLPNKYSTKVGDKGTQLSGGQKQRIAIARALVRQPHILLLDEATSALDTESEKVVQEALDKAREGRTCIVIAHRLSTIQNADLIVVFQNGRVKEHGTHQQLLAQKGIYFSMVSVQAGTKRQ
ABCG2 block: ABCG2 efflux pump inhibitors, primary screen, multiplex with ABCB1, IgMXP3 cells, flow cytometry; JC-1 efflux; 190,000 compounds, 0.1% hits; AID 1325, 2008; Broad substrate specificity ATP-binding cassette transporter ABCG2 (Homo sapiens), Q9UNQ0; inhibition, % at 6.6 µM;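 active = inhibition above 80%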
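Assay system – ABCG2 IgMXP3 and barcoded ABCB1 CCRF-Adr cell mix · Input – 3 million cells/mL in well · Reagent – JC-1 fluorescent substrate · Compound – single test compound dose, 6.6 µM final · Timing – 10 min exposure at 25 °C with rotation, no wash · Detection – flow cytometry of retained JC-1 fluorescence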
Tn7 DDE FP: inhibitors of Tn7 peptide binding to fibrin DD(E), primary screen, biochemical, fluorescence polarization, human fibrin, Tn7 probe. Fibrinogen beta chain (Homo sapiens), P02675. AID 720508, 2013. 370,000 compounds, 0.13% hits. FP displacement of FITC-Tn7 peptide from fibrin DD(E); 0% = median of compound wells per plate. inhibition, % at 8.3 µM;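 active = inhibition above the mean of compounds falling within the control limits plus 3 SD of them, cut at about 14% in these data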
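Assay system: human fibrin DD(E). Input: DD(E) 2 µM final. Medium: Tris buffer with calcium and detergent, pH 7.8. Compound dosing: single point at 8.3 µM. Timing: 10 min plus 3 h, room temperature. Technique: fluorescence polarization of the labelled Tn7 tracer. Read-out: percent inhibition. Replicates: singlicate testing.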
Insulin prom up: insulin promoter activators in MIN6 cells, imaging, high-content screening, mouse beta cells. MIN6 insulin promoter-GFP reporter; stronger effect = higher value. z-score at 5 µM. 190,000 compounds, 0.3% hits. AID 1625, 2009;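 active = z-score above 3 at 5 µM with at least 500 cells counted in the well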
GRK2 inh confirm: GRK2 aptamer-displacing inhibitors, retest, confirmation, biochemical, cherry pick 1, bead flow cytometry; 2,000 compounds, 4% hits; shares compounds with GRK2 inh; bead-bound GRK2, FAM-aptamer displacement; aptamer displacement, % at 10 µM;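 active = aptamer displacement above 40%, near three times the noise of non-fluorescent compounds, on plates passing quality checks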;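 also: negative values mostly reflect intrinsic compound fluorescence rather than true enhancement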
Aptamer quench: counter-screen for GRK2 aptamer inhibitors: fluorescent aptamer quenchers; shares compounds with GRK2 inh; Fluorescent RNA aptamer beads, quenching, flow cytometry; stronger effect = higher value; fluorescence change (kMESF span), kMESF (test concentration not listed); 110 tested, under 10 active; AID 504521;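 active = compounds whose bead fluorescence drops by more than 37 kMESF across the dose range, marking them as dye quenchers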
FAM quench CP1: quenches fluorescent RNA aptamer, GRK2 hit artifact. shares compounds with GRK2 inh. Carboxyfluorescein RNA aptamer on beads, flow cytometry quenching; stronger effect = lower value. fluorescence response (% of DMSO), % at 10 µM. 2,000 tested, under 10 active. AID 504580;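 active = compounds that quench the bead-bound fluorescent RNA probe, cutting fluorescence to under half of the solvent control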;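 also: counterscreen run without GRK2 so only probe quenching by compound is measured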
GRK2 CP2: GRK2 aptamer-displacing inhibitors, hit retest, confirmation, biochemical, cherry pick 2, bead flow cytometry; shares compounds with GRK2 inh; bead-bound GRK2, FAM-aptamer displacement; inhibition of aptamer binding, % at 10 µM; 360 tested, under 10 active;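 active = inhibition of aptamer binding above 40%, about triple the noise seen with nonglowing compounds, on plates passing quality control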;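 also: negative values mostly come from compounds that fluoresce themselves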
FAM quench SP: aptamer fluorescence quenching in GRK2 counter-screen. shares compounds with GRK2 inh. carboxyfluorescein RNA aptamer beads, flow cytometry quenching; stronger effect = lower value. fluorescence response vs DMSO, % at 10 µM. 360 tested, under 10 active;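 active = response vs DMSO under 50%, meaning signal dropped by over half, treated as fluorescence quencher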;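 also: labelled aptamer on streptavidin beads without GRK2 as a quench counter-screen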
Hits are given with their value; n = inactive; x = no result given.

SMILES	Tn6 DDE FP	GRK2 inh	ABCB1 block	ABCG2 block	Tn7 DDE FP	Insulin prom up	GRK2 inh confirm	FAM quench CP1	others
O=C(c1ccc(-c2ccccc2)c(F)c1)C1CCCN(CCCn2cccn2)C1 (centres undefined)	n	n	x	x	n	n	n	n
CCCC1CCC2(CC1)CCC2OC(=S)Nc1cccc(I)c1 (centres undefined)	n	x	x	x	n	x	x	x
CCCCCCCCNC(=O)C1CSCCS(=O)(=O)N1Cc1ccccc1 (centres undefined)	n	x	x	x	n	x	x	x
CCOC(=O)C1C[C@@H](O)C=CC1=O (some centres undefined)	n	x	x	x	n	x	x	x
CCC[C@H]1[C@@H](OC(=O)NCc2ccc(C)cc2)CC[C@@]23CCCN2C(=O)CCC[C@@H]13	n	x	x	x	n	x	x	x
CC1(C)CC(O)(CNCc2ccc3c(c2)OCO3)CCO1 (centres undefined)	n	n	n	n	n	n	x	x
COC(=O)c1cccc2c1NC(=O)C2=O	n	71	x	x	n	n	n	n
COCCCNC(=O)c1ccc(CS(=O)(=O)c2ccccc2OC)o1	n	n	x	x	n	x	x	x
O=C(c1ccccc1F)N1CCN(c2ccccc2F)CC1	n	n	n	n	n	n	x	x
Cc1ccc(N(CC(O)Cn2c3ccccc3c3ccccc32)S(C)(=O)=O)cc1 (centres undefined)	n	54	n	n	n	x	n	n
Cc1ccc(NC(=O)CS(=O)CC(=O)Nc2ccc(N3CCOCC3)cc2)cc1Cl (centres undefined)	n	70	n	n	n	n	n	n
OC1(c2cccc(C(F)(F)F)c2)CCN(Cc2nnnn2Cc2ccccc2)CC1	n	93.0	n	n	n	n	n	n
O=C(Nc1ccccc1N1CCCCC1)c1ccco1	n	49	n	n	n	n	n	n
CC1(C(=O)Nc2ccc(Cl)c(Cl)c2)CCN1Cc1cc2ccccc2o1 (centres undefined)	n	x	x	x	n	x	x	x
Cc1ccc(N2C(=O)[C@@H]3C(C(=O)CN4C(=O)c5ccccc5C4=O)=NN[C@@H]3C2=O)c(C)c1	n	41	x	x	n	n	n	n
O=C1CCC[C@H]2C[C@H](NCc3ccc(Br)cc3)CC[C@]23CCCN13	n	x	x	x	n	x	x	x
O=[N+]([O-])c1cc(/C=N/Nc2nc3ccccc3[nH]2)c(O)cc1O	n	45	n	n	n	n	n	n
CCCS(=O)(=O)NC(=O)C1(C)CCCN(C(=O)c2cccnc2Oc2ccccc2)C1 (centres undefined)	n	x	x	x	n	x	x	x
COc1ccc([C@H]2N[C@]3(CCCN(Cc4ccc(F)cc4)C3=O)[C@H]3C(=O)N(C)C(=O)[C@@H]23)cc1	n	x	x	x	n	x	x	x
Cc1ccc2c(c1)C(CS(=O)(=O)NCc1ccccc1)NC2 (centres undefined)	n	x	x	x	n	x	x	x
O=C(NCCc1ccccc1)OCc1cn(-c2cccc(C(F)(F)F)c2)nn1	n	x	x	x	n	x	x	x
OCCC1CN(Cc2cccc3c2OCO3)CCN1C1CCCCC1 (centres undefined)	n	99	n	n	n	n	n	n
COc1ccc(CC(=O)N(Cc2ccccc2)C(C)C)cc1	n	n	x	x	n	x	x	x
COc1cccc(CC2(CO)CCCN(Cc3cn[nH]c3-c3cc(C)ccc3C)C2)c1 (centres undefined)	n	n	n	n	n	n	n	n
O=C(O)C1CCCCC1C(=O)Nc1cccc(Br)c1 (centres undefined)	n	86	x	x	n	x	93	n	Aptamer quench=n
SMILES	Tn6 DDE FP	GRK2 inh	ABCB1 block	ABCG2 block	Tn7 DDE FP	Insulin prom up	GRK2 inh confirm	FAM quench CP1	others
CCOc1ccccc1N(C(=O)c1snc(C(N)=O)c1N)C(C(=O)NCC1CCCO1)c1ccc2ncccc2c1 (centres undefined)	n	n	x	x	n	x	x	x
CCCn1c(CN(C)Cc2ccccc2)nc2c1c(=O)n(C)c(=O)n2C	n	n	n	n	n	n	x	x
COCCn1c(-c2ccc(OC)cc2)nc2ccccc21	n	n	n	n	n	x	x	x
C=C(C)C(=O)Nc1cccc(C2=NOC3(C2)C[C@@H](C(N)=O)N(C(=O)CC(c2ccccc2)c2ccccc2)C3)c1 (some centres undefined)	n	88.0	x	x	n	n	80.2	n	Aptamer quench=n
COc1c(F)c(F)c(C(=O)O)c(Nc2cccc(C)c2)c1F	n	n	n	n	n	n	x	x
COP(=O)(O)C(COCCC(CC(C)C)NC(=O)OCc1ccccc1[N+](=O)[O-])NC(=O)OCc1ccccc1 (centres undefined)	n	x	x	x	n	x	x	x
O=c1cc(OCc2ccccc2)cc[nH]1	n	43	x	x	n	x	x	x	GRK2 CP2=n;FAM quench SP=n
Cc1cc(N2CCN(C)CC2)nc2ccc(NC(=O)CCC(=O)NCCCOC(C)C)cc12	n	93.0	x	x	n	x	n	n
COc1cccc(OC)c1C(=O)n1nc(C)cc1C	n	n	n	n	n	n	n	n
CC(=O)N1CCC(C(=O)NCCOc2cccc(C)c2)CC1	n	65	x	x	n	x	n	n
CC(C)Oc1ccc(CNCC2(O)CCOC(C)(C)C2)cc1 (centres undefined)	n	57	n	n	n	n	n	n
O=C(CSc1nc2sc3c(c2c(=O)n1-c1ccc(Cl)cc1)CCC3)Nc1ccc(C(=O)O)cc1	n	x	x	x	n	x	x	x
